Assay results as given in ChEMBL document CHEMBL1145760, “Design, synthesis and biological evaluation of benzimidazole/benzothiazole and benzoxazole derivatives as cyclooxygenase inhibitors” (Bioorg Med Chem Lett, 2003).
pIC50: −log10 of the molar value.

Experiments:
[1] = biological target: T1, Prostaglandin G/H synthase 2 (Homo sapiens, UniProt P35354); test: Inhibitory activity against Prostaglandin G/H synthase 2 in human whole blood assay as LPS induced PGE-2 generation.; format: tissue-based
T1 sequence (P35354 whole entry): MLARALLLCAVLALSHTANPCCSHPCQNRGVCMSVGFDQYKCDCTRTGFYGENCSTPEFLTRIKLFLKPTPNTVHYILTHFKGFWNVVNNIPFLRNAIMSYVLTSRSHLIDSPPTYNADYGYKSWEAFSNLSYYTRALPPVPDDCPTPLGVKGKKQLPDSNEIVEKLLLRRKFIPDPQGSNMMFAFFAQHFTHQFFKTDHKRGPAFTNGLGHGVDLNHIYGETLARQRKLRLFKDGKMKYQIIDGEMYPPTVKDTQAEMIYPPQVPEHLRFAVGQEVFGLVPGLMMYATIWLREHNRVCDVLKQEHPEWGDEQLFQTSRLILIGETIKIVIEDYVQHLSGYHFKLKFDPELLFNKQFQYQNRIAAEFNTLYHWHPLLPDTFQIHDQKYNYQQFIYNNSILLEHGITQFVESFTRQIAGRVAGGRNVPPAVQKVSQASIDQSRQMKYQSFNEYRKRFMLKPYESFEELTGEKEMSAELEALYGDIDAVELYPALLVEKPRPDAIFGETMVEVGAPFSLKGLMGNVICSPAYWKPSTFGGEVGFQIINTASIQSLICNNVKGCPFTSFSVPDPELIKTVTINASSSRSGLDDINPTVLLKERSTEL

[2] = biological target: T2, Prostaglandin G/H synthase 1 (Homo sapiens, UniProt P23219); test: Ratio for inhibition of COX-1 to that of COX-2
T2 sequence (P23219 whole entry): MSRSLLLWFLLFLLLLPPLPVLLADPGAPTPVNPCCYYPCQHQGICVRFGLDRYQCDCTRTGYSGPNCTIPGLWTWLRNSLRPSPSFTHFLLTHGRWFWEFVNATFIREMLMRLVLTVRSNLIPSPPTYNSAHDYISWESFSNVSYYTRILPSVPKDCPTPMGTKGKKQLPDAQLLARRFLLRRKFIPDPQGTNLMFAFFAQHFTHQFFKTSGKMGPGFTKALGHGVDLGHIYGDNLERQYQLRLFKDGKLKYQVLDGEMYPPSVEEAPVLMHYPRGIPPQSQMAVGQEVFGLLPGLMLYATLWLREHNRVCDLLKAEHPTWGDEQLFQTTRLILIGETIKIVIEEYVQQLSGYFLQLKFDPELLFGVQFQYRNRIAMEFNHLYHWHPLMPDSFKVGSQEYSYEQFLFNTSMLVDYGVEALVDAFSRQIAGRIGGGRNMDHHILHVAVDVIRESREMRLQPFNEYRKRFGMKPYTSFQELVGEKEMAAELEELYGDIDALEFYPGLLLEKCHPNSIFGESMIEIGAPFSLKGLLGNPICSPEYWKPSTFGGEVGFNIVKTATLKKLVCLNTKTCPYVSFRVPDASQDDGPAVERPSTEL

[3] = biological target: T2, Prostaglandin G/H synthase 1; test: Inhibitory activity against Prostaglandin G/H synthase 1 in human whole blood assay as TXB2 generation; format: tissue-based
In short: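 COX-1 activity measured in human whole blood by TXB2 generation. IC50 values were estimated by nonlinear regression of dose–response curves and are the average of three determinations.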

| pIC50 [1] | Ratio [2] | pIC50 [3] | Structure (SMILES) |
| --- | --- | --- | --- |
| 5.83 | > 340 | < 3.30 | CCCCCCCCCCCCCCCc1cccc(OCC)c1CSc1nc2ccccc2[nH]1 |
|  | > 220 |  | CCCCCCCCCCCCCCCc1cccc(OC)c1CSc1nc2cc([N+](=O)[O-])ccc2[nH]1 |
| < 5.00 |  |  | CCCCCCCCCCCCCCCc1cccc(OC)c1CSc1nc2cc(OC(F)F)ccc2[nH]1 |
| < 5.00 |  |  | CCCCCCCCCCCCCCCc1cccc(OC)c1CSc1nc2cc(OC)ccc2[nH]1 |
| 5.97 | > 470 | < 3.30 | CCCCCCCCCCCCCCCc1cccc(OC)c1CSc1nc2ccccc2s1 |
| < 5.00 |  |  | CCCCCCCCCCCCCCCc1cccc(OCC)c1CSc1nc2ccc(OC(F)F)cc2[nH]1 |
| < 5.00 |  |  | CCCCCCCCCCCCCCCc1cccc(OCC)c1CSc1nc2ccc(C)cc2[nH]1 |
| 5.20 |  | < 3.30 | CCCCCCCCCCCCCCCc1cccc(OCC)c1CSc1nc2ccc(OC)cc2[nH]1 |
| 5.64 |  | < 3.30 | CCCCCCCCCCCCCCCc1cccc(OC)c1CSc1nc2ccc([N+](=O)[O-])cc2[nH]1 |
| 5.58 | > 190 | < 3.30 | CCCCCCCCCCCCCCCc1cccc(OC)c1CSc1nc2cc(C)ccc2[nH]1 |
| 5.42 |  | < 3.30 | CCCCCCCCCCCCCCCc1cccc(OCC)c1CSc1nc2ccc([N+](=O)[O-])cc2[nH]1 |
| 6.00 | 384 | 3.42 | CCCCCCCCCCCCCCCc1cccc(O)c1CSc1nc2cc(OC)ccc2[nH]1 |
|  | > 80 |  | CCCCCCCCCCCCCCCc1cccc(OCC)c1CSc1nc2cc(OC)ccc2[nH]1 |
|  | > 130 |  | CCCCCCCCCCCCCCCc1cccc(OCC)c1CSc1nc2cc([N+](=O)[O-])ccc2[nH]1 |
| 5.56 | > 220 | < 3.30 | CCCCCCCCCCCCCCCc1cccc(OC)c1CSc1nc2ccccc2o1 |
| < 5.00 |  |  | CCCCCCCCCCCCCCCc1cccc(OCC)c1CSc1nc2ccccc2s1 |
| < 5.00 |  |  | CCCCCCCCCCCCCCCc1cccc(OCC)c1CSc1nc2ccccc2o1 |
| < 5.00 |  |  | CCCCCCCCCCCCCCCc1cccc(OC)c1CSc1nc2ccccc2[nH]1 |
